Bioassay records as filed in PubChem.
CHOP inhibitor: inhibitors of CHOP induction in ER stress response; CHO-K1 CHOP-promoter luciferase, tunicamycin-induced, 15-18 h; inhibition, % at 10 µM; actives 3.8% (n = 220,000); AID 2732;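 active = compounds that reduced the stress-induced luciferase reporter signal by more than about 70% of percent inhibition, limit read from the data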;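 note: 0% = tunicamycin plus vehicle and 100% = wells without tunicamycin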
UPR XBP1 act: adaptive UPR (XBP1) activation; CHO-XBP1 luciferase reporter, IRE1-XBP1 UPR activation, luminescence; percent of tunicamycin response, DMSO as zero; activation, % at 20 µM; actives 0.33% (n = 330,000); AID 463104;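 active = versus positive control, 20 µM dose yields 30% or more activation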;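 note: 100% = tunicamycin at 10 µg/mL and 0% = DMSO only wells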
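Test system: CHO-XBP1 luciferase reporter cells | Buffer or medium: Serum-containing F12 medium, 10% FBS | Schedule: 6 h compound exposure at 37 °C, 5% CO2 | Detection: Steady-Glo luciferase glow luminescence, 10 min after reagent addition | Read-out basis: Activation, % of tunicamycin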
CHOP UPR activ: activators of apoptotic arm of unfolded protein response (CHOP); activation, % at 10 µM; actives 0.34% (n = 330,000); CHO-CHOP luciferase reporter, UPR activation, luminescence; percent of tunicamycin response over DMSO baseline;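 active = at 10 µM dose, activation of 40% or more, normalized to positive control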;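 note: 100% = tunicamycin at 10 µg/mL and 0% = DMSO alone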
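System: CHO CHOP reporter cells. Amount: 500 cells per well. Buffer or medium: F12 medium, 10% FBS. Compound dosing: one dose, 10 µM in 0.5% DMSO. Incubation: 6 h compound exposure at 37 °C after overnight seeding. Technique: Steady-Glo luciferase luminescence. Benchmarks: tunicamycin and DMSO controls.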
PvdQ inh: P. aeruginosa PvdQ acylase inhibition | purified PvdQ acylase, fluorescence plate reader | AID 488965 | inhibition, % at 10 µM | actives 0.063% (n = 340,000); in the data active = inhibition above about 30%, passing the limit was not always enough;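 note: 0% = vehicle neutral wells and 100% = reference inhibitor wells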
CHOP confirm: confirmation of CHOP induction inhibitors | CHO-CHOP promoter luciferase reporter, tunicamycin-induced, luminescence | actives 45% (n = 2,100) | AID 504437 | shares compounds with CHOP inhibitor | inhibition, % at 10 µM;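 active = mean of three repeat readings of reporter signal inhibition above a set limit, cut at about 70% in these data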;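 note: 0% = tunicamycin plus vehicle and 100% = wells lacking tunicamycin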
* hit, by the source's call; . = not tested or not shown. The entries come from a sample that favours hits as a whole.

SMILES	CHOP inhibitor	UPR XBP1 act	CHOP UPR activ	PvdQ inh	CHOP confirm
CCCCCN(C(=O)CCC(=O)OCC(=O)N1C(C)CCCC1C)c1c(N)n(CCCC)c(=O)[nH]c1=O (centres undefined)	.	-4	0	-6	.
CC(=O)Nc1sc(N/N=C\c2ccccc2Cl)nc1-c1cccs1	103*	4	5	-7	3
COc1ccc(-n2nnnc2SC(C)C(=O)NC2CCCC2)cc1 (centres undefined)	.	-4	-1	-8	.
CCC(Cc1ccccc1)n1c(=S)[nH]c2ccccc2c1=O (centres undefined)	97*	2	-1	-15	82*
COc1ccc(Nc2nc(N3CCCC3)nc(N3CCOCC3)n2)cc1	.	2	-3	-11	.
CCCCC(=O)Nc1nn(CC)c2nc3c(C)cccc3cc12	.	-4	0	-6	.
Cc1ccc(NC(=O)/C(=C\c2ccc([N+](=O)[O-])cc2)NC(=O)c2ccccc2)cc1	98*	0	3	-12	-4
CN=C1SC(CC(=O)Nc2ccccc2F)C(=O)N1C (centres undefined)	10	0	-1	-9	.
O=C1C2=C(NC(=S)NC2c2ccc(Cl)cc2)NC(c2ccc(Cl)cc2)N1c1ccc(Cl)cc1 (centres undefined)	98*	9	4	-1	53
O=C(c1sc2cccc(Cl)c2c1Cl)N1CCN(CCc2ccccn2)CC1	.	-1	0	0	.
CCOc1ccc(-n2c(SCC(=O)Nc3ccc(Br)cc3)nc3n[nH]c(C)c3c2=N)cc1	103*	-1	12	-14	108*
Cc1ccc(OCCOc2ccc(Br)cc2/C=N\NC(N)=O)cc1	103*	0	1	-16	39
Cc1ccc2[nH]c3c(c2c1)CN(C(=O)CN1CCN(c2cccc(C)c2C)CC1)CC3	102*	-5	-1	1	112*
CCc1ccc(S(=O)(=O)/N=C2/C=C(Sc3ncn[nH]3)C(=O)c3ccccc32)cc1	108*	.	.	14	-141
CCC(C)(C)NC(=O)C(c1cccn1C)N(Cc1ccccc1)C(=O)Cn1nnc2ccccc21 (centres undefined)	50	.	.	2	.
COc1cccc(N2CCN(C(=O)c3nc4nc(C)cc(C)n4n3)CC2)c1	1	-4	-1	-5	.
Cc1ccc2nc3c(cc2c1)c(NC(=O)c1ccccn1)nn3CC(C)C	41	0	0	0	.
CC(C)(C)c1nnc(N/N=C/c2cc(Br)ccc2O)n(N)c1=O	106*	.	.	1	118*
CC(C)CCNC(=O)C1CCC(CNS(=O)(=O)c2cccc3nsnc23)CC1 (centres undefined)	.	-1	2	-6	.
CCCNC(=O)c1nnsc1S(=O)c1ccc(Cl)cc1 (centres undefined)	107*	-8	-11	0	141*
CCOC(=O)c1c(C)[nH]c(C)c1C(=O)CSc1nnnn1-c1ccccc1	-8	1	3	9	.
O=C1CC(N2CCc3ccccc32)C(=O)N1c1ccc(F)cc1 (centres undefined)	-18	-2	3	-5	.
CC(O)CC(C(=O)NNc1ccccc1)C(=O)NNc1ccccc1 (centres undefined)	35	1	-2	-14	.
CCOC(=O)C(NC(=O)Nc1cccc(C)n1)(OCC(F)(F)F)C(F)(F)F (centres undefined)	106*	2	0	1	95*
C=CCc1cccc(CNc2nc3ccccc3n2C(C)C)c1O	108*	-2	-1	-9	43
SMILES	CHOP inhibitor	UPR XBP1 act	CHOP UPR activ	PvdQ inh	CHOP confirm
CCCCNC(=O)CSc1nc(COc2ccccc2)nc2ccccc12	31	0	0	-1	.
ClC(Cl)(c1nnnn1-c1ccccc1)c1nnnn1-c1ccccc1	108*	.	.	-12	30
Cn1cc(CN2CCN(Cc3ccccc3)CC2)c(-c2cccc(Cl)c2)n1	14	-1	1	-4	.
O=C(/C=C/c1cccc([N+](=O)[O-])c1)n1cnc2ccccc21	107*	-4	-4	-17	116*
COc1ccc(/C=N/N2CCOCC2)cc1O	-26	3	3	-13	.
O=C(NCc1cccs1)c1ccc(Cl)c(S(=O)(=O)N2CCCC2)c1	21	-4	-1	-2	.
CC[C@H](C)[C@H](NC(=O)c1ccc(Cl)cc1)C(=O)OCC(=O)c1ccc2c(c1)NC(=O)CO2	105*	6	0	-5	30
CS(=O)(=O)N(CC(=O)Nc1ccccc1Cl)c1ccc(Cl)cc1	2	7	2	-6	.
O=C(Nc1ccc(F)cc1)c1ccccc1Oc1ccc(C(F)(F)F)cc1[N+](=O)[O-]	106*	-3	0	-6	12
CCOC(=O)c1[nH]c2ccc(Cl)cc2c1-c1ccccc1	97*	2	8	3	120*
CCOc1cc(/C=C(\C#N)C(=O)Nc2ccccn2)ccc1O	.	3	3	-5	.
Cc1ccccc1C(=O)Nc1ccc(C(=O)NNC(=O)CCCOc2ccc(Cl)cc2Cl)cc1	113*	-4	0	-5	6
CCOC(=O)C1=C(c2ccccc2)O/C(=C(/C#N)C(F)(F)F)S1	97*	-2	54*	.	113*
CNC(=O)c1c(NC(=O)C2=COCCO2)sc(C)c1C	.	-3	0	-10	.
CC(OC(=O)c1ccccc1NCCO)C(=O)NCC(=O)Nc1ccc(F)c(F)c1F (centres undefined)	.	-4	-2	-8	.
Cc1ccc(S(=O)(=O)CCC(=O)OCc2ccccc2F)cc1	14	0	0	-13	.
Cc1ccccc1N1CCN(C(=O)c2ccc(Oc3ccc(C(F)(F)F)cn3)cc2)CC1	103*	-2	0	10	73*
Cn1c(=O)c(=O)n(C)c2cc(S(=O)(=O)N3CCC(Cc4ccccc4)CC3)ccc21	62	1	1	-16	.
O=S(=O)(Nc1cccc2c1CCCC2)c1cccc(C(F)(F)F)c1	107*	3	0	-7	120*
CC(C)(C)c1cc(-c2csc(Nc3ccccc3)[n+]2Cc2ccc(C(=O)O)cc2)cc(C(C)(C)C)c1O	106*	11	0	0	121*
O=C(Cn1ncc(Cl)c(Cl)c1=O)NCC1CCCCC1	108*	.	.	-17	-15
CCN(CC)CCOC(=O)c1ccc(N/C=C(/C#N)c2nc(-c3cccc(OC)c3)cs2)cc1	105*	-1	2	.	80*
CN(C)c1ccc(-c2nn3c(-c4ccc(Cl)cc4)nnc3s2)cc1	-8	.	.	-1	.
COc1cc(-c2nnc(-c3cccs3)o2)cc(OC)c1OC	-3	7	5	-14	.
CCOC(=O)C(CCCOc1ccccc1)C(=O)OCC	28	-1	0	-4	.
C=CCn1c(SCC(=O)c2[nH]c(C)c(C(=O)OC)c2C)nc2scc(-c3ccc(OC)c(OC)c3)c2c1=O	102*	.	.	6	120*
Cn1ncc(S(=O)(=O)Cc2ccccc2)c(Cl)c1=O	102*	-4	-7	-15	-3
CCOC(=O)c1ccc(Nc2nc(=O)c3cccnc3s2)cc1	19	1	1	-4	.
COc1ccc(-c2cc(C(F)F)n3ncc(C(=O)N4CCCCC4)c3n2)cc1	39	5	1	3	.
